The record followed here is ChEMBL document CHEMBL2375359, “Synthesis and antibacterial evaluation of novel pleuromutilin derivatives” (2013).

What all share (type): functional
Assay [1] has as its system Streptococcus agalactiae. Description: Antibacterial activity against Streptococcus agalactiae at 80 ug/ml after 24 hrs by Oxford cup assay. Particulars: read-out: IZ. A digest of the protocol:
(§1)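 Oxford cup diffusion with clinical isolates. Inoculum made in 0.9% saline to a McFarland standard and spread evenly on nutrient agar. Compound solutions, prepared as for the agar dilution test, were added at the stated concentration to Oxford cups set equidistant on the agar surface. Inhibition zones were measured after 24 h at 37 °C.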

For assay [2], the system named is Streptococcus agalactiae. Briefly: Antibacterial activity against Streptococcus agalactiae at 160 ug/ml after 24 hrs by Oxford cup assay. The note with it: read-out: IZ. The method in brief:
as §1

Assay [3] concerns Escherichia coli. Briefly: Antibacterial activity against Escherichia coli at 80 ug/ml after 24 hrs by Oxford cup assay. Particulars: read-out: IZ. The method in brief:
as §1

Assay [4] deals with Streptococcus agalactiae. Description: Antibacterial activity against Streptococcus agalactiae at 320 ug/ml after 24 hrs by Oxford cup assay. Particulars: read-out: IZ. The method in brief:
as §1

The subject of assay [5] is Escherichia coli. Description: Antibacterial activity against Escherichia coli at 160 ug/ml after 24 hrs by Oxford cup assay. Particulars: read-out: IZ. The method in brief: as §1
Assay [6] has as its system Escherichia coli. Description: Antibacterial activity against Escherichia coli at 320 ug/ml after 24 hrs by Oxford cup assay. The note with it: read-out: IZ. The method in brief:
as §1

Assay [7] relates to Staphylococcus epidermidis. Description: Antibacterial activity against methicillin-resistant Staphylococcus epidermidis at 80 ug/ml after 24 hrs by Oxford cup assay. The note with it: read-out: IZ. The method in brief:
(§2)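 Oxford cup diffusion: clinical isolate inoculum in 0.9% saline set by McFarland standard, spread evenly on nutrient agar. Cups placed equidistant on the surface and filled with compound solutions prepared as for the agar dilution test, at several concentrations. Inhibition zone measured after 24 h at 37 °C.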

Assay [8] deals with Staphylococcus epidermidis. Briefly: Antibacterial activity against methicillin-resistant Staphylococcus epidermidis at 160 ug/ml after 24 hrs by Oxford cup assay. The note with it: read-out: IZ. The method in brief:
as §2

The subject of assay [9] is Staphylococcus epidermidis. Description: Antibacterial activity against methicillin-resistant Staphylococcus epidermidis at 320 ug/ml after 24 hrs by Oxford cup assay. The note with it: read-out: IZ. A digest of the protocol: as §2
Assay [10] concerns Staphylococcus aureus. Description: Antibacterial activity against methicillin-resistant Staphylococcus aureus at 80 ug/ml after 24 hrs by Oxford cup assay. The note with it: read-out: IZ. The method in brief:
as §2

Assay [11] has as its system Staphylococcus aureus. Briefly: Antibacterial activity against methicillin-resistant Staphylococcus aureus at 160 ug/ml after 24 hrs by Oxford cup assay. The note with it: read-out: IZ. The method in brief:
as §2

In assay [12] the test system is Staphylococcus aureus. Description: Antibacterial activity against methicillin-resistant Staphylococcus aureus at 320 ug/ml after 24 hrs by Oxford cup assay. Particulars: read-out: IZ. A digest of the protocol:
as §2

Assay [13] deals with Streptococcus agalactiae. Briefly: Antibacterial activity against Streptococcus agalactiae after 48 hrs by agar dilution method. A digest of the protocol: (§3)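 Agar dilution per NCCLS on clinical isolates. 2-fold serial dilutions of compound (2 mL) mixed into 18 mL hot Mueller-Hinton agar. Inoculum from blood slants, adjusted to approx. 10⁵–10⁶ cfu/mL in sterile 0.90% NaCl, then spotted onto the plates. Incubated 36.5 °C, 48 h. MIC is the lowest concentration giving complete growth inhibition. Run in triplicate at pH 7.40.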
A general note: In agar dilution the substance is mixed into plates at graded concentrations.

Assay [14] concerns Escherichia coli. Briefly: Antibacterial activity against Escherichia coli after 48 hrs by agar dilution method. The method in brief: as §3
For assay [15], the system named is Staphylococcus epidermidis. Description: Antibacterial activity against methicillin-resistant Staphylococcus epidermidis after 48 hrs by agar dilution method. A digest of the protocol:
(§4)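 Agar dilution per NCCLS: 2-fold serial dilutions incorporated into hot Mueller-Hinton agar. Clinical isolates grown from blood slants, suspended in sterile 0.90% NaCl to about 10⁵–10⁶ cfu/mL, spotted onto plates. Incubation 36.5 °C, 48 h. MIC taken as the lowest concentration giving complete growth inhibition. Run in triplicate at pH 7.40.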

The subject of assay [16] is Staphylococcus aureus. Description: Antibacterial activity against methicillin-resistant Staphylococcus aureus after 48 hrs by agar dilution method. The method in brief:
as §4

As a reminder, the MIC is the smallest concentration in the dilution series that meets the test's criterion for growth inhibition. Lower therefore signals greater potency.

The structures appear in SMILES notation. Converted amounts (≈) assume the structure as drawn.

On to `C=C[C@]1(C)C[C@@H](OC(=O)CSC(C)(C)CNC(=O)c2cccc(Cl)c2)[C@]2(C)[C@H](C)CC[C@]3(CCC(=O)[C@H]32)[C@@H](C)[C@@H]1O`, for which the zone of inhibition at 80 µg/mL with Streptococcus agalactiae [1] came out at 10.4 mm; in the assay with Escherichia coli [3] it was 11.9 mm; in assay [7], 9.45 mm; with Staphylococcus aureus [10] it was 11.9 mm. Also, the zone of inhibition at 160 µg/mL in the assay with Streptococcus agalactiae [2] was found to be 13.9 mm; in the assay with Escherichia coli [5], 10.7 mm; in assay [8] it was 10.6 mm; with Staphylococcus aureus [11] it was 13.1 mm. Also, the zone of inhibition at 320 µg/mL in the assay on Streptococcus agalactiae [4] was 12.2 mm; in the assay with Escherichia coli [6], 15.7 mm; in [9], 11.9 mm; with Staphylococcus aureus [12] it was 13.5 mm. In addition, the MIC was found to be 32 µg/mL (≈ 53 µM) in the assay with Streptococcus agalactiae [13], 8 µg/mL (≈ 13.2 µM) in the assay with Escherichia coli [14], 16 µg/mL (≈ 26.5 µM) in assay [15] and 8 µg/mL (≈ 13.2 µM) in the assay with Staphylococcus aureus [16].

As to `C=C[C@]1(C)C[C@@H](OC(=O)CSC(C)(C)CNC(=O)c2ccccc2C)[C@]2(C)[C@H](C)CC[C@]3(CCC(=O)[C@H]32)[C@@H](C)[C@@H]1O`, the zone of inhibition at 80 µg/mL in the assay on Streptococcus agalactiae [1] stood at 10 mm; with Escherichia coli [3], 12.1 mm; in assay [7], 10.7 mm; in the assay on Staphylococcus aureus [10] it was 10.3 mm. The zone of inhibition at 160 µg/mL in the assay with Streptococcus agalactiae [2] was determined as 10.9 mm; with Escherichia coli [5] it was 13.7 mm; in [8], 12.9 mm; with Staphylococcus aureus [11], 11.8 mm. Moreover, the zone of inhibition at 320 µg/mL in the assay with Streptococcus agalactiae [4] is 12.4 mm; in the assay on Escherichia coli [6], 15 mm; in assay [9] it was 13.8 mm; in the assay with Staphylococcus aureus [12] it was 12.3 mm. In addition, the MIC against Streptococcus agalactiae [13] was found to be 0.5 µg/mL (≈ 0.856 µM); with Escherichia coli [14], 2 µg/mL (≈ 3.43 µM); in assay [15], 16 µg/mL (≈ 27.4 µM); against Staphylococcus aureus [16], 0.25 µg/mL (≈ 0.428 µM).

For `C=C[C@]1(C)C[C@@H](OC(=O)CSCCN(CC)CC)[C@]2(C)[C@H](C)CC[C@]3(CCC(=O)[C@H]32)[C@@H](C)[C@@H]1O` [TIAMULIN], the zone of inhibition at 80 µg/mL is 11.1 mm in the assay on Streptococcus agalactiae [1], 15.2 mm in the assay on Escherichia coli [3], 14.5 mm in assay [7] and 16.5 mm in the assay on Staphylococcus aureus [10]. In addition, the zone of inhibition at 160 µg/mL worked out at 11.4 mm with Streptococcus agalactiae [2], 16.5 mm with Escherichia coli [5], 15.6 mm in [8] and 17.6 mm with Staphylococcus aureus [11]. The zone of inhibition at 320 µg/mL stood at 12.3 mm with Streptococcus agalactiae [4], 18.3 mm in the assay on Escherichia coli [6], 16.4 mm in assay [9] and 18.3 mm in the assay with Staphylococcus aureus [12]. For the same compound, the MIC in the assay on Streptococcus agalactiae [13] is 2 µg/mL (≈ 4.05 µM); in the assay with Escherichia coli [14], 2 µg/mL (≈ 4.05 µM); in assay [15] it was 2 µg/mL (≈ 4.05 µM); against Staphylococcus aureus [16], 0.5 µg/mL (≈ 1.01 µM).

Consider `C=C[C@]1(C)C[C@@H](OC(=O)CSC(C)(C)CNC(=O)c2ccc(C)cc2)[C@]2(C)[C@H](C)CC[C@]3(CCC(=O)[C@H]32)[C@@H](C)[C@@H]1O`, for which the zone of inhibition at 80 µg/mL with Streptococcus agalactiae [1] came to 9.82 mm; with Escherichia coli [3], 9.8 mm; in assay [7] it was 10.9 mm; in the assay with Staphylococcus aureus [10], 10.4 mm. The zone of inhibition at 160 µg/mL with Streptococcus agalactiae [2] turned out to be 10.9 mm; in the assay with Escherichia coli [5], 15.1 mm; in assay [8], 10.3 mm; with Staphylococcus aureus [11], 11.5 mm. Moreover, the zone of inhibition at 320 µg/mL was determined as 12.3 mm with Streptococcus agalactiae [4], 16.6 mm in the assay with Escherichia coli [6], 12.1 mm in assay [9] and 12.6 mm with Staphylococcus aureus [12]. Moreover, the MIC amounted to 0.5 µg/mL (≈ 0.856 µM) in the assay with Streptococcus agalactiae [13], 4 µg/mL (≈ 6.85 µM) in the assay on Escherichia coli [14], 16 µg/mL (≈ 27.4 µM) in assay [15] and 0.25 µg/mL (≈ 0.428 µM) with Staphylococcus aureus [16].
